pIC50: −log10 of the molar value.
How the values were obtained:
[1] = Inhibition of sheep brain tubulin assembly by DAPI staining-based fluorescence assay; design: species or system Ovis aries
In short: (§1)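 Tubulin from sheep brain, purified by two assembly–disassembly cycles, at about 2–3 mg/mL in 0.1 M MES, 0.5 mM MgCl2, 1 mM EGTA, 1 mM GTP, pH 6.6. Assembly followed by DAPI fluorescence at 37 °C. Single-point inhibition tested at 100 µM. IC50 is the concentration halving the assembly rate relative to no compound, mean of two experiments, with reference inhibitors run the same day.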

Ovis aries = organism: Ovis aries; assay: Inhibition of sheep brain tubulin assembly at 100 uM by DAPI staining-based fluorescence assay; in short: as §1
NCI-H522 = assay: Cytotoxicity against human NCI-H522 cells assessed as growth inhibition at 10 uM after 48 hrs by SRB assay; format: functional; conditions: NCI-H522, 48 h, read-out: GI
In short: (§2)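 Single-dose NCI 60-cell screen at 10 µM with 48 h exposure and sulforhodamine B read-out. Values are percentage growth per cell line. A summary ratio counts cell lines with 0–50% growth over all cell lines tested.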

KM12 = assay: Cytotoxicity against human KM12 cells assessed as growth inhibition at 10 uM after 48 hrs by SRB assay; format: functional; conditions: KM12, 48 h, read-out: GI; in short: as §2
SR = assay: Cytotoxicity against human SR cells assessed as growth inhibition at 10 uM after 48 hrs by SRB assay; format: functional; conditions: read-out: GI; in short: as §2
NCI/ADR-RES = assay: Cytotoxicity against human NCI/ADR-RES cells assessed as growth inhibition at 10 uM after 48 hrs by SRB assay; format: functional; conditions: read-out: GI; in short: as §2
K562 = assay: Cytotoxicity against human K562 cells assessed as growth inhibition at 10 uM after 48 hrs by SRB assay; format: functional; conditions: K562, 48 h, read-out: GI; in short: as §2
HL-60(TB) = assay: Cytotoxicity against human HL-60(TB) cells assessed as growth inhibition at 10 uM after 48 hrs by SRB assay; format: functional; conditions: HL-60, 48 h, read-out: GI
In short: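 Single high dose of 10 µM in the NCI 60-cell disease-oriented human tumour panel, with 48 h exposure and sulforhodamine B read-out of percentage growth.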

SW-620 = assay: Cytotoxicity against human SW620 cells assessed as growth inhibition at 10 uM after 48 hrs by SRB assay; format: functional; conditions: SW-620, 48 h, read-out: GI; in short: as §2
HCT-15 = assay: Cytotoxicity against human HCT15 cells assessed as growth inhibition at 10 uM after 48 hrs by SRB assay; format: functional; conditions: HCT-15, 48 h, read-out: GI; in short: as §2
M14 = assay: Cytotoxicity against human M14 cells assessed as growth inhibition at 10 uM after 48 hrs by SRB assay; format: functional; conditions: M14, 48 h, read-out: GI; in short: as §2
HCC 2998 = assay: Cytotoxicity against human HCC2998 cells assessed as growth inhibition at 10 uM after 48 hrs by SRB assay; format: functional; conditions: HCC 2998, 48 h, read-out: GI; in short: as §2
MDA-MB-468 = assay: Cytotoxicity against human MDA-MB-468 cells assessed as growth inhibition at 10 uM after 48 hrs by SRB assay; format: functional; conditions: MDA-MB-468, 48 h, read-out: GI; in short: as §2
MDA-MB-435 = assay: Cytotoxicity against human MDA-MB-435 cells assessed as growth inhibition at 10 uM after 48 hrs by SRB assay; format: functional; conditions: MDA-MB-435, 48 h, read-out: GI; in short: as §2
MCF7 = assay: Cytotoxicity against human MCF7 cells assessed as growth inhibition at 10 uM after 48 hrs by SRB assay; format: functional; conditions: MCF7, 48 h, read-out: GI; in short: as §2

Row | SMILES | pIC50 [1] | inhibition (Ovis aries) | inhibition of growth at 10 µM (NCI-H522) | inhibition of growth at 10 µM (KM12) | inhibition of growth at 10 µM (SR) | inhibition of growth at 10 µM (NCI/ADR-RES) | inhibition of growth at 10 µM (K562) | inhibition of growth at 10 µM (HL-60(TB)) | inhibition of growth at 10 µM (SW-620) | inhibition of growth at 10 µM (HCT-15) | inhibition of growth at 10 µM (M14) | inhibition of growth at 10 µM (HCC 2998) | inhibition of growth at 10 µM (MDA-MB-468) | inhibition of growth at 10 µM (MDA-MB-435) | inhibition of growth at 10 µM (MCF7)
1 | COc1ccc(C(=O)c2cc(OC)c(OC)c(OC)c2N)cc1F | 5.70 | – | – | – | – | – | – | – | – | – | – | – | – | – | –
2 | COc1ccc(C(O)c2cc(F)c(F)c(OC)c2F)cc1O (stereo unspecified) | – | 49% | 53% | 26% | 33% | 35% | 41% | – | – | – | – | – | – | – | –
3 | COc1ccc(C(=O)c2ccc(OC)c(NC(C)=O)c2OC)cc1F | – | 3% | – | – | – | – | – | – | – | – | – | – | – | – | –
4 | COc1ccc(C(=O)c2ccc(OC)c(N)c2OC)cc1F | – | 45% | 45% | 59% | 61% | – | 71% | 49% | 77% | 53% | 43% | 72% | 81% | 100% | 52%
